Reference: ChEMBL document CHEMBL1629709, “Inhibition of melanogenesis and oxidation by protocatechuic acid from Origanum vulgare (oregano)” (J Nat Prod, 2010)
Converted amounts (≈) assume the structure as drawn. The source made the active and inactive calls. No cut-off for these calls is given here.

Experiments:
[1] = test system: B16; assay: Cytotoxicity against mouse B16 cells up to 100 ug/ml after 72 hrs by MTT assay; type: cell-based; settings: b16, 72 h
Summary of the method: (§1)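 B16 or Hs68 cells (1 × 10^4/well) seeded ≥24 h in DMEM with 10% FBS, then treated 72 h with 0, 5, 10, 20, 50, 100 µg/mL. MTT (0.5 mg/mL) for 4 h, formazan dissolved in DMSO, A570 read. Viability given as % of 0.1% DMSO vehicle culture; independent triplicates, mean ± SD.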

[2] = test system: Hs68; assay: Cytotoxicity against human HS68 cells up to 100 ug/ml after 72 hrs by MTT assay; type: cell-based; settings: hs68, 72 h; summary of the method: as §1
[3] = target: T1, Tyrosinase (Mus musculus) (UniProt P11344); assay: Inhibition of tyrosinase in mouse B16 cells at 10 to 20 ug/ml after 72 hrs by spectrophotometry; type: cell-based
T1 sequence (whole entry): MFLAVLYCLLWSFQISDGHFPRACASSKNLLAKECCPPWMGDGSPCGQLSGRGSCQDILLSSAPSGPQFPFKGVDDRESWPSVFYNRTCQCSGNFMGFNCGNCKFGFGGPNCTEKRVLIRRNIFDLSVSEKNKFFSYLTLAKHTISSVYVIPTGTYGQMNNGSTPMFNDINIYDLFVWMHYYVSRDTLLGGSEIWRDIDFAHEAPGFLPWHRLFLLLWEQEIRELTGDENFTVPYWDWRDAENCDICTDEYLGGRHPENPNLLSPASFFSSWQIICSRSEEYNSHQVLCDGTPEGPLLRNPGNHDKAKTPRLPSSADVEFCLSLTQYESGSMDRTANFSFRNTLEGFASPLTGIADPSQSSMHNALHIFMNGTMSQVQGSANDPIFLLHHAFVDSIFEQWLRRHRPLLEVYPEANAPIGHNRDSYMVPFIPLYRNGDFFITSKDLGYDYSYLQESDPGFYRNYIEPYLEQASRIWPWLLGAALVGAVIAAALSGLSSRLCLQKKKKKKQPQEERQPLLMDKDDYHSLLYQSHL
Summary of the method: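 B16 cells (1 × 10^5 cells/mL) plated ≥24 h, then α-MSH (1 µM) alone or with 10 or 20 µg/mL agent for 72 h. Lysed in 50 mM sodium phosphate pH 6.8 with 1% Triton X-100 and freeze-thawed. 100 µL of 10 mM DOPA added, 37 °C for 4 h, DOPA oxidation read at A475 against α-MSH control; independent triplicates.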

[4] = target: T1, Tyrosinase (Mus musculus); assay: Inhibition of DOPA oxidase activity of tyrosinase in mouse B16 cells at 10 to 20 ug/ml after 72 hrs by colorimetry; type: cell-based
Summary of the method: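 B16 cells (1 × 10^5 cells/mL) plated ≥24 h, then α-MSH (1 µM) alone or with 10 or 20 µg/mL agent for 72 h. Lysed in 50 mM sodium phosphate pH 6.8 with 1% Triton X-100 and freeze-thawed. Substrate of 6.3 mM MBTH, 1.1 mM DOPA, pH 7.1 buffer with 4% DMF added. 37 °C for 4 h, A508 read against α-MSH control; independent triplicates.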

[5] = test system: Radical scavenging activity; assay: Antioxidant activity assessed as DPPH radical scavenging activity at 1 ug/ml after 30 mins; type: functional
Summary of the method: (§2)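 Sample (100 µL) added to 900 µL of 0.1 mM ethanolic DPPH and kept 30 min in the dark, then A517 read. Scavenging (%) = (1 − Asample/Acontrol) × 100. Control lacks test agent; ascorbic acid used as standard. EC50 estimated from the % inhibition versus concentration plot; mean ± SD, n = 3.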

[6] = test system: Radical scavenging activity; assay: Antioxidant activity assessed as DPPH radical scavenging activity at 5 ug/ml after 30 mins; type: functional; summary of the method: as §2
[7] = test system: Radical scavenging activity; assay: Antioxidant activity assessed as DPPH radical scavenging activity at 10 ug/ml after 30 mins; type: functional; summary of the method: as §2
[8] = test system: Radical scavenging activity; assay: Antioxidant activity assessed as DPPH radical scavenging activity at 20 ug/ml after 30 mins; type: functional; summary of the method: as §2
[9] = test system: Radical scavenging activity; assay: Antioxidant activity assessed as DPPH radical scavenging activity at 100 ug/ml after 30 mins; type: functional; summary of the method: as §2
[10] = test system: Radical scavenging activity; assay: Antioxidant activity assessed as DPPH radical scavenging activity after 30 mins; type: functional; summary of the method: as §2
[11] = Antioxidant activity assessed as trolox equivalent of ABTS radical scavenging activity after 12 to 16 hrs; type: functional
Summary of the method: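 ABTS (7 mM) oxidized with 2.45 mM potassium persulfate (final) in the dark at room temperature for 12–16 h. Diluted with ethanol to A734 0.70 ± 0.02 at 30 °C. 0.1 mL sample added to 2.9 mL, 20 min at 30 °C, A734 read. TEAC reported as mg Trolox/g, from the concentration giving the same absorbance change as 1 mg Trolox.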

[12] = Antioxidant activity in mouse BNL-CL2 cells assessed as inhibition of H2O2-induced ROS production at 20 ug/ml by DCFHDA assay; type: functional; settings: BNL CL.2, values are per cent of control
Summary of the method: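 BNLCL2 cells (1 × 10^5 cells/mL) exposed 24 h to 20 µg/mL agent. Detached, washed, loaded with 10 µM DCFH-DA in PBS for 30 min at 37 °C, then stimulated with 0.1 mM H2O2 for 30 min at 37 °C. DCF fluorescence read at ex 504/em 524 nm against H2O2-treated cells. Independent triplicates.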

[13] = Antioxidant activity assessed as reducing capacity of the compound up to 100 ug/ml after 20 mins; type: functional
Summary of the method: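 Sample (0.2 mL; 0, 1, 5, 10, 20, 100 µg/mL) mixed with sodium phosphate buffer pH 6.6 and 1% potassium ferricyanide, 50 °C for 20 min. 10% TCA added, centrifuged at 10000g for 10 min. Upper layer mixed with water and 0.1% FeCl3. A700 taken directly as reducing power; ascorbic acid standard; mean ± SD, n = 3.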

[14] = Antioxidant activity assessed as ferrous ion chelating effect after 10 mins; type: functional
Summary of the method: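 Ferrozine method. 10 µL sample with 20 µL of 2 mM FeCl2 for 5 min, then 40 µL of 5 mM ferrozine added and volume brought to 1 mL with water. Shaken and held 10 min at room temperature, A562 read. EDTA as positive control. Chelation (%) = (1 − Asample/Acontrol) × 100.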

[15] = Antioxidant activity assessed as inhibition of Fe2+/ascorbate-induced lipid peroxidation by TBA assay; type: functional
Summary of the method: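 Commercial liposomes (225–250 nm) with 10 mM FeSO4 and 10 mM ascorbic acid (11 µL each) plus compound in 50 mM sodium phosphate buffer pH 7.4, 2.5 mL final volume, 37 °C for 1 h. Stopped with TBA/TCA and EDTA, then heated at 100 °C for 20 min. Centrifuged and MDA adduct read at A532. Four replicates; inhibition (%) = (1 − Asample/Acontrol) × 100.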

[16] = test system: Liver; assay: Antioxidant activity in mouse liver assessed as inhibition of Fe2+/ascorbate-induced lipid peroxidation up to 20 ug/ml by TBARS assay relative to control; type: functional, tissue-based
Summary of the method: (§3)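 Male ICR mice, 7 weeks, 30–35 g. Liver or brain homogenized 1:1 (w/v) in ice-cold 40 mM Tris-HCl pH 7.4 and spun at 3000g. Supernatant incubated with sample (20 or 100 µg/mL), 10 µM FeSO4 and 0.1 mM ascorbic acid, 37 °C for 1 h. TCA then TBA added, 80 °C for 20 min, A532 of MDA-TBA read with MDA standard; % inhibition versus control.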

[17] = test system: Liver; assay: Antioxidant activity in mouse liver assessed as inhibition of Fe2+/ascorbate-induced lipid peroxidation up to 100 ug/ml by TBARS assay relative to control; type: functional, tissue-based; summary of the method: as §3
[18] = test system: B16; assay: Antimelanogenic activity in mouse B16 cells assessed as inhibition of alpha-MSH-induced melanin formation after 72 hrs by spectrophotometry; type: functional, cell-based
Summary of the method: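 B16 cells (1 × 10^5 cells/mL) grown 24 h, then α-MSH (1 µM) plus 10 or 20 µg/mL compound in phenol red-free DMEM for 72 h. Melanin released into the medium read at OD 405 nm and expressed as % of 0.1% DMSO vehicle control. Independent triplicate experiments, mean ± SD.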

[19] = test system: B16; assay: Effect on nuclear morphology of mouse B16 cells at 20 ug/ml after 72 hrs by Hoechst 33342 staining in presence of alpha-MSH; type: ADME, cell-based; settings: b16, 72 h
Summary of the method: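 B16 cells (1 × 10^5 cells/mL) given α-MSH (1 µM) alone or with 20 µg/mL compound for 72 h. Fixed in 4% paraformaldehyde, nuclei stained with 0.1 µg/mL Hoechst 33342, and viewed by inverted fluorescence microscopy (200×).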

[20] = test system: B16; assay: Antimelanogenic activity in mouse B16 cells assessed as decrease in MCIR expression at 20 ug/ml after 72 hrs by flow cytometry assay; type: functional; settings: B16, 72 h
Summary of the method: (§4)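 B16 cells (1 × 10^5 cells/mL) given α-MSH (1 µM) alone or with 20 µg/mL compound for 72 h. Mouse primary antibodies (1:300) 45 min at 4 °C, FITC anti-mouse IgG (1:500) 30 min at 4 °C. Read by flow cytometry against a normal mouse IgG1 isotype control; n = 3.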

[21] = test system: B16; assay: Antimelanogenic activity in mouse B16 cells assessed as decrease in MC1R expression at 20 ug/ml after 72 hrs by Western blotting; type: functional, cell-based
Summary of the method: (§5)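 B16 cells (1 × 10^5 cells/mL) given α-MSH (1 µM) alone as control or α-MSH plus 20 µg/mL compound, 72 h. Lysis at 4 °C for 20 min in Tris-HCl pH 7.5 buffer with 1% Triton X-100, EGTA, NaCl and PMSF. 40 µg protein run on 12.5% SDS-PAGE and transferred to nitrocellulose. Blocked in 5% skim milk. Probed with target and β-actin antibodies, HRP secondary, ECL detection.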

[22] = test system: B16; assay: Antimelanogenic activity in mouse B16 cells assessed as decrease in MITF expression at 20 ug/ml after 72 hrs by Western blotting; type: functional, cell-based; summary of the method: as §5
[23] = test system: B16; assay: Antimelanogenic activity in mouse B16 cells assessed as decrease in TRP2 expression at 20 ug/ml after 72 hrs by flow cytometry assay; type: functional; settings: B16, 72 h; summary of the method: as §4
[24] = test system: B16; assay: Antimelanogenic activity in mouse B16 cells assessed as decrease in MITF expression at 20 ug/ml after 72 hrs by flow cytometry assay; type: functional; settings: B16, 72 h; summary of the method: as §4
[25] = test system: B16; assay: Antimelanogenic activity in mouse B16 cells assessed as decrease in tyrosinase expression at 20 ug/ml after 72 hrs by flow cytometry assay; type: functional; settings: B16, 72 h; summary of the method: as §4
[26] = test system: B16; assay: Antimelanogenic activity in mouse B16 cells assessed as decrease in TRP1 expression at 20 ug/ml after 72 hrs by flow cytometry assay; type: functional; settings: B16, 72 h; summary of the method: as §4
[27] = test system: B16; assay: Antimelanogenic activity in mouse B16 cells assessed as decrease in tyrosinase expression at 20 ug/ml after 72 hrs by Western blotting; type: functional, cell-based; summary of the method: as §5
[28] = test system: B16; assay: Antimelanogenic activity in mouse B16 cells assessed as decrease in TRP2 expression at 20 ug/ml after 72 hrs by Western blotting; type: functional, cell-based; summary of the method: as §5
[29] = test system: B16; assay: Antimelanogenic activity in mouse B16 cells assessed as decrease in TRP1 expression at 20 ug/ml after 72 hrs by Western blotting; type: functional, cell-based; summary of the method: as §5
[30] = test system: Brain; assay: Antioxidant activity in mouse brain assessed as Fe2+/ascorbate-induced lipid peroxidation up to 100 ug/ml by TBARS assay relative to control

SMILES: OC[C@H]1O[C@@H](Oc2ccc(O)cc2)[C@H](O)[C@@H](O)[C@@H]1O [ARBUTIN]
- Activity [1]: Toxic
- Activity [2]: Toxic
- inhibition [3]: 33.1%
- inhibition [4]: 30.9%

SMILES: O=C1O[C@H]([C@@H](O)CO)C(O)=C1O [ASCORBIC ACID]
- Activity [5]: 0%
- Activity [6]: 62.5%
- Activity [7]: 71.3%
- Activity [8]: 81.4%
- Activity [9]: 87.6%
- EC50 [10]: 4.2 µg/mL (≈ 23.8 µM)
- EC50 [11]: 4.9 µg/mL
- response, % of control at 20 µg/mL [12]: 102%
- Activity [1]: Toxic
- Activity [2]: Toxic
- inhibition [3]: 29.8%
- inhibition [4]: 41.7%

SMILES: O=C(O)c1ccc(O)c(O)c1 [PROTOCATECHUIC ACID]
- Activity [5]: 43%
- Activity [6]: 68.4%
- Activity [7]: 70.4%
- Activity [8]: 74.6%
- Activity [9]: 82.7%
- EC50 [10]: 2.1 µg/mL (≈ 13.6 µM)
- EC50 [11]: 4 µg/mL
- Activity [13]: inactive
- Activity [14]: inactive
- inhibition [15]: Dose-dependent effect
- Activity [16]: Dose-dependent effect
- Activity [17]: Dose-dependent effect
- response, % of control at 20 µg/mL [12]: 85.1%
- Activity [1]: Non-toxic
- Activity [2]: Non-toxic
- inhibition [3]: 22.2%
- inhibition [4]: 57.4%
- inhibition [18]: Dose-dependent effect
- Activity [19]: Non-toxic
- inhibition at 20 µg/mL [20]: 21.1%
- inhibition [21]: Active
- inhibition [22]: Active
- inhibition at 20 µg/mL [23]: 29.3%
- inhibition at 20 µg/mL [24]: 46.6%
- inhibition at 20 µg/mL [25]: 34.8%
- inhibition at 20 µg/mL [26]: 54.6%
- inhibition [27]: Active
- inhibition [28]: Active
- inhibition [29]: Active
- MDA-TBA level relative to control [30]: 14.9%

SMILES: Cc1c(C)c2c(c(C)c1O)CCC(C)(C(=O)O)O2 (configuration not stated) [TROLOX]
- response, % of control at 20 µg/mL [12]: 81.2%
